Published values pooled from the literature.
Each line is one published result; the experiments were not run side by side.
Target: Serine/threonine-protein kinase Nek11 (NEK11, Homo sapiens, UniProt Q8NG66)
One construct used (Q8NG66 1-645): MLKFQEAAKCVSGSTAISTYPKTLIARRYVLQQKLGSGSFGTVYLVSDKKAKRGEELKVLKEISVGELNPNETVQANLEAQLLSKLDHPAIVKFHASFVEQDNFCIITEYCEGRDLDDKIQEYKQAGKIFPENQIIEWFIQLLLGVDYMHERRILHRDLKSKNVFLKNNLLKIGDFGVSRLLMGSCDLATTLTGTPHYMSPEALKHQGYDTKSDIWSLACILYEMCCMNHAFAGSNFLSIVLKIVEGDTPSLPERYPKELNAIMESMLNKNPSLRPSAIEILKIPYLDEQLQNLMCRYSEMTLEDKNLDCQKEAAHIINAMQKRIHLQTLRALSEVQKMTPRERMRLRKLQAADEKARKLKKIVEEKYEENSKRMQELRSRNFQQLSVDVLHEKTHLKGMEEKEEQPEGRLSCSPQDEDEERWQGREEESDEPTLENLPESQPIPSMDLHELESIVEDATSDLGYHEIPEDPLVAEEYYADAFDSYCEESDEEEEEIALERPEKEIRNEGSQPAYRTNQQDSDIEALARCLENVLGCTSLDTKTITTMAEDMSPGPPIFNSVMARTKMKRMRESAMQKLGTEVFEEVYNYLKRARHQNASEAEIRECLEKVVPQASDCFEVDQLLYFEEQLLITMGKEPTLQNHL

The remaining binding of `COCCOc1nc(-c2ccc(Cl)nc2)nc2c1CN(C(=O)c1ncn3ccccc13)CC2` is reported as 100% (cell-free assay; competition with immobilised ligand; 0.1 µM).
With `O=C(Nc1c[nH]nc1C(=O)NC1CCNCC1)c1cc(F)cc(F)c1` the remaining binding was 91% (binding; competition with immobilised ligand; 1 µM).
With `COc1cnc(Nc2cccc(S(N)(=O)=O)c2)nc1N1CCN(c2ccccc2)CC1` the remaining binding was 90% (binding; competition with immobilised ligand; 1 µM).
For `O=C(c1ccc(Nc2ncc(Cl)c(-c3cc4ccccc4s3)n2)cc1)N1CCC(N2CCCC2)CC1`, the remaining binding was 80% (binding; competition with immobilised ligand; 1 µM).
`CN(CCCC(F)(F)F)c1nccc(-c2cnn3ncccc23)n1` has a remaining binding of 100% (binding; 1 µM).
`C=CC(=O)N1CCC(C(=O)NCC(=O)N2CCN(c3nc(-c4cnc(N)nc4C(F)F)nc(N4CCOCC4)n3)CC2)CC1` has a remaining binding of 69% (binding; competition with immobilised ligand; 1 µM).
With `COc1ncc2cc3ccccc3nc2c1C#N` the remaining binding was 60% (cell-free assay; competition with immobilised ligand; 5 µM).
For `COc1cnc(Nc2cccc(S(N)(=O)=O)c2)nc1N1CCN(c2ccccc2)C(=O)C1`, the remaining binding was 90% (binding; competition with immobilised ligand; 1 µM).
`CC(=O)C1=C(C)N(c2cccc(C(F)(F)F)c2)C(=O)N[C@@H]1c1ccc(C#N)nc1` gave a remaining binding of 100% (cell-free assay; competition with immobilised ligand; 1 µM).
`c1cnn2ncc(-c3ccnc(N4CCC45COC5)n3)c2c1` gave a remaining binding of 89% (binding; 1 µM).
`O=C(NCCCN1CCOCC1)c1ccc(Nc2nccc(-c3cc4ccccc4s3)n2)cc1` has a remaining binding of 75% (binding; competition with immobilised ligand; 1 µM).
With `O=S(=O)(NC1CCC(c2cc(F)ccc2F)(S(=O)(=O)c2ccc(Cl)cc2)CC1)C(F)(F)F` (stereo not drawn) the remaining binding was 100% (cell-free assay; competition with immobilised ligand; 1 µM).
`Nc1ncc2c(n1)-c1c([nH]c3ccc(C#CC4CC4)cc13)CCCC2` has a remaining binding of 84% (binding; competition with immobilised ligand; 1 µM).
`N[C@H]1CCN(c2nccc(-c3cnn4ncccc34)n2)C1` gave a remaining binding of 71% (binding; 1 µM).
`Cc1cnc(Nc2ccc(C(=O)N3CCC(N4CCCC4)CC3)cc2)nc1-c1cc2ccccc2s1` has a remaining binding of 64% (binding; competition with immobilised ligand; 1 µM).
`CNCc1ccccc1-c1csc([C@H](C)Nc2nc(C)nc3cc(OC)c(OC)cc23)c1` has a remaining binding of 100% (cell-free assay; competition with immobilised ligand; 1 µM).
`CN(C)c1nccc(-c2cnn3ncccc23)n1` has a remaining binding of 100% (binding; 1 µM).
The remaining binding of `COc1ccc2c(c1)O[C@H](c1ccc(OC)c(OC)c1)C[C@@H]2NC(=O)C1(c2ccc3c(c2)OC(F)(F)O3)CC1` is reported as 88% (cell-free assay; competition with immobilised ligand; 1 µM).
For `CN(c1nccc(-c2cnn3ncccc23)n1)C1CC1`, the remaining binding was 100% (binding; 1 µM).
The remaining binding of `CS(=O)(=O)NCC[C@H](NC(=O)c1cncc2c1cnn2-c1ccc(F)cc1)c1ccnc(S(C)(=O)=O)c1` is reported as 100% (cell-free assay; competition with immobilised ligand; 1 µM).
`Cc1cnn2ncc(-c3ccnc(N(C)C)n3)c2c1` gave a remaining binding of 98% (binding; 1 µM).
